Bioassay records deposited in PubChem BioAssay by Sanford-Burnham Center for Chemical Genomics.
Hits are enriched below; roughly 2% of the tested compounds scored in any of these assays.
STEP block: STEP (human) phosphatase inhibition; P54829; recombinant STEP, OMFP fluorogenic substrate, fluorescence; 0.25% of 360,000 active; inhibition, % at 20 µM;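 active = inhibition at 20 µM, scaled per plate between control wells, above about 37%, limit read from the data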;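 also: 0% = DMSO with enzyme and substrate and 100% = substrate only without enzyme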
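Assay system: isolated STEP enzyme / Timing: 20 min at room temperature, dark / Doses: 20 µM, 1% DMSO / Technique: fluorescence intensity, excitation 480 nm, emission 540 nm / Reagent: fluorogenic phosphatase substrate OMFP at 25 µM final / Measure: percent inhibition scaled to no-enzyme and uninhibited-enzyme controls, plate-pattern corrected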
Scp1 inh: blocks human Scp-1 phosphatase activity; AID 493091; inhibition, % at 20 µM; 0.88% of 340,000 active; Recombinant Scp1, phosphopeptide, malachite green phosphate absorbance; Q9GZU7;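 active = inhibition above about 50% at 20 µM, limit read from the data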;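 also: plate controls were DMSO wells with enzyme for no effect and wells lacking enzyme for full effect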
Target sequence (Q9GZU7 76-261 limits assumed): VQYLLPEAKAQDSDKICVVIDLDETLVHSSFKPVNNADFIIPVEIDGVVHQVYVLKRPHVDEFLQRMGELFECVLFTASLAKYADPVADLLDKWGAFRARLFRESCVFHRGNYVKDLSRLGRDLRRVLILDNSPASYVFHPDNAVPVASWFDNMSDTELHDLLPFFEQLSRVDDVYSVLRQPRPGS
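Test system: SCP-1 phosphatase catalytic domain, residues 76-261 | Compound dosing: One concentration, 20 µM, with 1.0% DMSO | Schedule: 45 min room-temperature reaction, 5 min colour, 30 min stabiliser | Detection: Absorbance at 630 nm | Read-out basis: % inhibition of SCP-1 phosphate liberation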
LMPTP inh: blocks human LMPTP phosphatase | recombinant LMPTP-A, OMFP fluorogenic substrate, fluorescence intensity | inhibition, % at 20 µM | 0.22% of 360,000 active | AID 651560;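 active = compounds that cut the enzyme signal by at least half of the control window in the single-dose screen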;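 also: plate controls were DMSO wells with enzyme plus substrate for no effect and substrate without enzyme for full effect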
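material = LMPTP-A | quantity = 0.625 nM enzyme | reagent = OMFP substrate, 400 µM final | buffer or medium = Bis-Tris pH 6.0, DTT, detergent | detection = endpoint fluorescence intensity from OMFP dephosphorylation | dosing = single 20 µM dose | read-out basis = % inhibition relative to no-enzyme and uninhibited control wells | control set = no-enzyme and uninhibited controls | timing = 50 min at room temperature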
SUMO1-SIM PPI: alters human SUMO1 binding to SIM partners | inhibition, % at 20 µM | P63165 | SUMO1 binding to a labelled peptide, TR-FRET, 1 h | 0.33% of 360,000 active | AID 602429; in the data active = inhibition above about 37%
Target sequence (P63165 whole entry, looked up): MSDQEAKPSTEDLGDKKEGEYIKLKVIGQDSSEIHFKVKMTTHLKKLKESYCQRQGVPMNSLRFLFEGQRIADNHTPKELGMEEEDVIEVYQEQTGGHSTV
DNMT1 inh: DNMT1 (human) enzyme inhibition; inhibition (reported as % activation of signal), % at 10 µM; 0.83% of 360,000 active; AID 588458; DNMT1 molecular beacon, Hinp1I cleavage, fluorescence; P26358; in the data active = inhibition above about 50%
CSN inh: CSN deneddylation inhibition; 0.38% of 360,000 active; AID 651999; Purified CSN, SCF-Nedd8-OG deneddylation, fluorescence polarization; inhibition, % at 12.5 µM; Q92905;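 active = pattern-corrected inhibition above about 35%, with an unprinted fluorescence ratio check between 0.5 and 1.5, limit read from the data, passing the limit was not always enough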;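 also: 0% = enzyme with substrate and 100% = substrate without enzyme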
Target sequence (Q92905 whole entry, looked up, one chain of several): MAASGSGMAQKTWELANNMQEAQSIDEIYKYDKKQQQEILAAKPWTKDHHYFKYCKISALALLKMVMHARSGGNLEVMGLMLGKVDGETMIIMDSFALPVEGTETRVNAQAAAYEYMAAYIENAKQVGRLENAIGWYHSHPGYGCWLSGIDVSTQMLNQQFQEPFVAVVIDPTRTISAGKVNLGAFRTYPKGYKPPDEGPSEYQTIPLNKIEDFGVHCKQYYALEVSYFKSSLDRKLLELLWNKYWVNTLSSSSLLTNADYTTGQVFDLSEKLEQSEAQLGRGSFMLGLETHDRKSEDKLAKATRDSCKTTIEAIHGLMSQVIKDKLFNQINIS
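Assay system: HEK293T-derived human Csn5 enzyme; quantity: 0.24 nM enzyme; medium: Tris/NaCl/DTT buffer, pH 7.5; also added: substrate SCFSkp2-Nedd8OG, 10 nM; doses: 12.5 µM compound; schedule: 90 min reaction at room temperature; signal: FP; read-out: % inhibition of substrate cleavage by Csn5; benchmarks: substrate-only high control, full reaction low control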
An asterisk follows results filed as active.

Results for C[N+]12CCCCC1C(COC(=O)c1ccc3c(c1)OCO3)CCC2 (stereo not drawn) ?
STEP block: 2; Scp1 inh: 106*; LMPTP inh: -1; SUMO1-SIM PPI: 1; DNMT1 inh: 2; CSN inh: 0

What do the screens show for `Cc1cc(=O)oc2cc(OCC(=O)Nc3ccccc3C(N)=O)c(Cl)cc12`?
STEP block: 0; Scp1 inh: 4; LMPTP inh: -1; SUMO1-SIM PPI: 62*; DNMT1 inh: 3; CSN inh: -1

How did Cc1ccoc1C(=O)N1CCCCC1C(=O)O (stereo not drawn) do in these assays?
STEP block: -1; Scp1 inh: -3; LMPTP inh: 0; SUMO1-SIM PPI: 2; DNMT1 inh: -2; CSN inh: -11

How did Nc1c(S(=O)(=O)O)cc(NC(=O)c2ccccc2)c2c1C(=O)c1ccccc1C2=O do in these assays?
STEP block: 33; Scp1 inh: 71*; LMPTP inh: 16; SUMO1-SIM PPI: 69*; DNMT1 inh: 39; CSN inh: -5

What do the screens show for `COc1cccc(N=Nc2c(N)[nH]n3c(=O)cc(-c4ccccc4)nc23)c1`?
STEP block: 8; Scp1 inh: -9; LMPTP inh: 8; SUMO1-SIM PPI: -10; DNMT1 inh: -14; CSN inh: -1

How did CC1=NOC(=O)/C1=C\c1ccc(-c2ccc(Br)cc2)o1 do in these assays?
STEP block: 4; Scp1 inh: 1; LMPTP inh: 5; SUMO1-SIM PPI: 15; DNMT1 inh: 61*; CSN inh: 28

Results for COc1ccc(NC(=O)N[C@H]2CC[C@@H](CC(=O)NC3CCC3)O[C@@H]2CO)cc1 ?
LMPTP inh: -2; SUMO1-SIM PPI: 3; CSN inh: -8

How did COC(=O)Cc1ccc(OC2(C)CCN(Cc3csc4ccccc34)C2)cc1 (stereo not drawn) do in these assays?
STEP block: -1; LMPTP inh: -2; SUMO1-SIM PPI: -3; DNMT1 inh: 4; CSN inh: 0

What do the screens show for `CN(C)c1ccc(C=c2c3ccccc3n3c2c2c([n+]3C)CCCC2)cc1`?
STEP block: 5; Scp1 inh: 7; LMPTP inh: 53*; SUMO1-SIM PPI: -87; DNMT1 inh: 25; CSN inh: 1

How did O=C(O)c1cccc(CN2C(=O)c3ccccc3C2=O)c1 do in these assays?
STEP block: -3; Scp1 inh: 3; LMPTP inh: 0; SUMO1-SIM PPI: -3; DNMT1 inh: 4; CSN inh: -2

How did CSCc1ccc(C(=O)N2CCC(CCC(=O)N(C)Cc3ccccc3)CC2)o1 do in these assays?
STEP block: 0; Scp1 inh: -6; LMPTP inh: 1; SUMO1-SIM PPI: -5; DNMT1 inh: 3; CSN inh: 2

Results for O=C(Nc1nccs1)c1cn(-c2ccccc2)nc1-c1ccncc1 ?
STEP block: 4; Scp1 inh: -3; LMPTP inh: 1; SUMO1-SIM PPI: 44*; DNMT1 inh: -1; CSN inh: -16

How did COc1ccc(-c2nn(-c3ccccc3)cc2C(=O)Nc2nccs2)cc1 do in these assays?
STEP block: -2; Scp1 inh: 0; LMPTP inh: 3; SUMO1-SIM PPI: 3; DNMT1 inh: -15; CSN inh: -3

What do the screens show for `Cc1nc(-c2ccccc2)sc1-c1nc(-c2ccncc2)ncc1S(=O)(=O)c1ccccc1`?
STEP block: 0; Scp1 inh: 12; LMPTP inh: 6; SUMO1-SIM PPI: 47*; DNMT1 inh: -4; CSN inh: 5

Results for O=C(Nc1cccc(S(=O)(=O)NC2=NCCCCC2)c1)c1cc(-c2ccco2)nc2ccccc12 ?
STEP block: 0; Scp1 inh: 90*; LMPTP inh: 35; SUMO1-SIM PPI: 12; DNMT1 inh: 97*; CSN inh: 51

What do the screens show for `CCC(CO)Oc1cc(NCc2ccccc2)c2ncn(C(C)C)c2c1` (stereo not drawn)?
STEP block: -2; Scp1 inh: 0; LMPTP inh: 0; SUMO1-SIM PPI: 0; DNMT1 inh: -12; CSN inh: -1

Results for C=CCN(CC=C)S(=O)(=O)c1ccc(NC(=S)NC(=O)/C=C/c2ccccc2)cc1 ?
STEP block: 6; Scp1 inh: -5; LMPTP inh: 4; SUMO1-SIM PPI: 63*; DNMT1 inh: 3; CSN inh: 1

How did CCOC(=O)C1(C)CCCN(C(=O)c2ccc(F)cc2Cl)C1 (stereo not drawn) do in these assays?
STEP block: -3; LMPTP inh: 0; SUMO1-SIM PPI: 1; DNMT1 inh: 3; CSN inh: -5

Results for Clc1nnc2ccc(-c3ccccc3)nn12 ?
STEP block: 1; Scp1 inh: 0; LMPTP inh: -3; SUMO1-SIM PPI: -18; DNMT1 inh: 2; CSN inh: 54*

What do the screens show for `COc1ccc(NC(=O)CSc2ncnc3sc(C)cc23)cc1`?
STEP block: 1; Scp1 inh: -4; LMPTP inh: -1; SUMO1-SIM PPI: 2; DNMT1 inh: -1; CSN inh: -3

Results for O=C(CNC(=O)c1cccc(OC(F)F)c1)OCC(=O)c1ccccc1 ?
STEP block: -2; Scp1 inh: -1; LMPTP inh: -2; SUMO1-SIM PPI: 1; DNMT1 inh: -2; CSN inh: -1

Results for O=C(COC(=O)c1ccccn1)Nc1ncc(C(F)(F)F)cc1Cl ?
STEP block: -1; Scp1 inh: -2; LMPTP inh: -1; SUMO1-SIM PPI: -1; DNMT1 inh: -1; CSN inh: 0

How did COC(=O)Cn1c(C)c(/C=C/c2cc[n+](C)cc2)c2ccccc21 do in these assays?
STEP block: -3; Scp1 inh: 44; LMPTP inh: 1; SUMO1-SIM PPI: -89; DNMT1 inh: 5; CSN inh: 70*

Results for Cc1ccc(NC(=S)N2CCN(c3ccccn3)CC2)cc1C ?
STEP block: 2; Scp1 inh: -2; LMPTP inh: 0; SUMO1-SIM PPI: 9; DNMT1 inh: 0; CSN inh: -4

What do the screens show for `CC(=O)c1ccc(OCCOc2ccc([N+](=O)[O-])cc2)cc1`?
STEP block: 0; Scp1 inh: -10; LMPTP inh: 0; SUMO1-SIM PPI: -20; DNMT1 inh: 2; CSN inh: 3

What do the screens show for `Cc1cc2nc(C(C)(C)C)c(CC3CCCCC3)n2c(C)c1Br`?
LMPTP inh: 1; SUMO1-SIM PPI: 5; CSN inh: 3

What do the screens show for `CC(=O)C1=C(C)N=c2s/c(=C/c3ccc4c(c3)OCO4)c(=O)n2C1c1ccc(N(C)C)cc1` (stereo not drawn)?
STEP block: -5; Scp1 inh: -7; LMPTP inh: 3; SUMO1-SIM PPI: -19; DNMT1 inh: -9; CSN inh: 42*
